Screens from PubChem BioAssay.
Hits are enriched below; roughly 1.7% of the tested compounds scored in any of these assays.
Scp-1 inhibitor = Scp-1 phosphatase inhibitors, primary screen, biochemical, colorimetric, uHTS; hit rate 0.88% among 340,000; inhibition, % at 20 µM; Recombinant Scp1, phosphopeptide, malachite green phosphate absorbance; Carboxy-terminal domain RNA polymerase II polypeptide A small phosphatase 1 (Homo …;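 active means inhibition above about 50% at 20 µM, limit read from the data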
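System: truncated SCP-1 phosphatase (76-261aa); medium: Tris acetate buffer pH 5.5 with MgCl2 and Tween-20; incubation: 45 min room-temperature reaction, 5 min colour, 30 min stabiliser; compound: single 20 µM dose, 1% DMSO; reagent: Phosphorylated 17-residue peptide substrate; read-out: % inhibition at 20 µM; technique: colorimetric free-phosphate detection, absorbance 630 nm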
DNMT1 block = human DNMT1 methyltransferase inhibitors, primary screen, biochemical, molecular beacon, fluorescence, HinP1I cleavage, uHTS. DNA (cytosine-5)-methyltransferase 1 (Homo sapiens), P26358. inhibition (reported as % activation of signal), % at 10 µM. hit rate 0.83% among 360,000; in the data active means inhibition above about 50%
STEP inh = STEP phosphatase inhibitors, primary screen, biochemical, fluorescence intensity, uHTS; Tyrosine-protein phosphatase non-receptor type 5 (Homo sapiens), P54829; recombinant STEP, OMFP fluorogenic substrate; inhibition, % at 20 µM; hit rate 0.25% among 360,000;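 active means inhibition at 20 µM, scaled per plate between control wells, above about 37%, limit read from the data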
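material = STEP tyrosine phosphatase | reagent = fluorogenic phosphatase substrate OMFP at 25 µM final | doses = single compound dose of 20 µM, 1% DMSO final | schedule = 20 min reaction, room temperature, in the dark | measured by = fluorescence, 480/540 nm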
LMPTP block = LMPTP phosphatase inhibitors, primary screen, biochemical, fluorescence intensity, uHTS; inhibition, % at 20 µM; recombinant LMPTP-A, OMFP fluorogenic substrate; AID 651560, 2012; hit rate 0.22% among 360,000;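 active means compounds that cut the enzyme signal by at least half of the control window in the single-dose screen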
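Test system – LMPTP-A enzyme · Amount – LMPTP-A at 0.625 nM final in the reaction · Buffer or medium – Bis-Tris pH 6.0, DTT, detergent · Reagent – OMFP 400 µM · Doses – single 20 µM dose · Schedule – reaction 50 min, room temperature, dark · Detection – fluorescence intensity of OMFP turnover product · Evaluation – percent inhibition versus substrate-only and uninhibited controls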
SUMO1-SIM PPI = modulators of SUMO1 protein-protein interactions, primary screen, biochemical, uHTS. SUMO1 binding to a labelled peptide, TR-FRET, 1 h. AID 602429, 2012. hit rate 0.33% among 360,000. Small ubiquitin-related modifier 1 (Homo sapiens), P63165. inhibition, % at 20 µM; in the data active means inhibition above about 37%
Target sequence (P63165 whole entry, looked up): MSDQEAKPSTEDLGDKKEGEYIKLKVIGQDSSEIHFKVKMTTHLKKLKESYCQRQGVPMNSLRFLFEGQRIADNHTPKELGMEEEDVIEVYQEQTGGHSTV
CASP6 VEID inh = human caspase-6 inhibitors, primary screen, biochemical, VEID-R110 fluorescence, single point, set 2; P55212; purified caspase-6, Z-VEID-R110 cleavage fluorescence; inhibition, % at 12.5 µM; hit rate 0.53% among 350,000; AID 686996, 2013;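 active means mean inhibition across replicates at least about 35%, with every replicate also reaching that limit, limit read from the data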
Target sequence (P55212 24-179 limits assumed): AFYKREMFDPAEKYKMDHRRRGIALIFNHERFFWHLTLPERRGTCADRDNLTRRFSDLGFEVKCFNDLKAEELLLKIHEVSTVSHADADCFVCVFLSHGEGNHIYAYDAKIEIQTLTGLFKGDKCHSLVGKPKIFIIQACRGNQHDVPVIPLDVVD
Target sequence (P55212 194-293 limits assumed): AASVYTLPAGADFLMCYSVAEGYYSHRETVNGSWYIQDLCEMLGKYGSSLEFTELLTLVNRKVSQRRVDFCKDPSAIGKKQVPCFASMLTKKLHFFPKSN
DNMT1 inh conf = DNMT1 methyltransferase inhibitor retest, confirmation, biochemical, molecular beacon, fluorescence, single concentration | hit rate 8% among 2,300 | shares compounds with DNMT1 block | inhibition, % at 10 µM | DNMT1 molecular beacon HinP1I cleavage;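 active means average inhibition of at least 30% in the single-concentration confirmation test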
Beacon interf = counter-screen for DNMT1 inhibitors: spectral interference; activation (fluorescence interference), % at 10 µM; hit rate 1% among 2,300; shares compounds with DNMT1 block; DNMT1 molecular beacon spectral interference counterscreen, fluorescence 485/520;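 active means activation of at least 30% at 10 µM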;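 further: DNMT1 catalytic domain with a HinP1I cleavage step and a FAM/dabcyl DNA beacon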
Each line names hits and unclear results; the compound was inactive in the other large screens (follow-up assays come after a bar, where shown).

COc1ccccc1C#Cc1cnc2c(c1)C(=O)N([C@H](C)CO)C[C@H](C)[C@@H](CN(C)S(=O)(=O)c1cn(C)cn1)O2	DNMT1 block 100 (no result: Scp-1 inhibitor) | DNMT1 inh conf inactive | Beacon interf inactive
CC(=O)Nc1cc(-c2ccccc2N(C)C)cn2c(-c3ccc(S(C)(=O)=O)cc3)cnc12	DNMT1 block 189 (no result: Scp-1 inhibitor) | DNMT1 inh conf inactive | Beacon interf inactive
Cc1nc(NC(=O)c2ccco2)sc1-c1csc(Nc2ccc(Cl)cc2Cl)n1	DNMT1 block 63 | DNMT1 inh conf inactive | Beacon interf inactive
COc1ccc(CN2CCc3ccccc3C2)c(OC)c1	none
C[C@@H](C(=O)Nc1cc(C(F)(F)F)ccc1N1CCOCC1)N1C(=O)C2CC=CCC2C1=O (stereo not given in full)	none
COc1ccccc1CC(=O)NNC(=O)c1cccs1	none
COc1ccc(CN(C)C[C@@H]2Oc3ccc(NS(=O)(=O)c4ccccc4)cc3CC(=O)N([C@@H](C)CO)C[C@H]2C)cc1	none (no result: Scp-1 inhibitor, DNMT1 block, STEP inh, LMPTP block, SUMO1-SIM PPI)
COc1ccc2c(CC(=O)OCC(=O)Nc3cccc(C)c3)coc2c1	DNMT1 block 50 | DNMT1 inh conf inactive | Beacon interf inactive
COc1ccc(Cl)cc1NC(=O)c1cccc([N+](=O)[O-])c1O	DNMT1 block 66 | DNMT1 inh conf inactive | Beacon interf inactive
CNS(=O)(=O)c1ccc(NC(=O)c2cnn3c(C(F)F)cc(-c4ccccc4)nc23)cc1	DNMT1 block 53 | DNMT1 inh conf inactive | Beacon interf inactive
O=C(c1cc2ccccc2c(=O)o1)N1CCCc2ccccc21	none (no result: CASP6 VEID inh)
CC(=O)c1c(C)[nH]c(C(=O)CSc2ncnc3sc(-c4ccccc4)cc23)c1C	DNMT1 block 53 | DNMT1 inh conf inactive | Beacon interf inactive
COCCOC(=O)c1[nH]c2c(c1C)C(=O)CC(c1ccc(F)cc1)C2 (stereo not given)	none
COc1ccc(/C=C/C(=O)C(C)(C)C)cc1OC	DNMT1 block 50 (no result: CASP6 VEID inh) | DNMT1 inh conf inactive | Beacon interf inactive
CCOC(=O)C(C)Oc1cccc2c(=O)n(CC(=O)Nc3ccc4c(c3)OCCO4)ccc12 (stereo not given)	none
COc1ccc(N2CCN(C(CNC(=O)C(=O)NCCc3c[nH]c4ccccc34)c3ccco3)CC2)cc1 (stereo not given)	DNMT1 block 78 (no result: CASP6 VEID inh) | DNMT1 inh conf inactive | Beacon interf inactive
O=C(c1ccc2[nH]c3c(c2c1)CCCC3)N1CCN(c2ccc(F)cc2)CC1	DNMT1 block 59 (no result: CASP6 VEID inh) | DNMT1 inh conf inactive | Beacon interf inactive
C[C@@H]1CCCCO[C@@H](CN(C)S(=O)(=O)c2cn(C)cn2)[C@@H](C)CN([C@H](C)CO)C(=O)c2cc(NC(=O)Nc3cccc4ccccc34)ccc2O1	none (no result: Scp-1 inhibitor, DNMT1 block, STEP inh, LMPTP block, SUMO1-SIM PPI)
O=C(CSc1ccsc1[N+](=O)[O-])NCc1ccccc1	none
Cc1ccccc1-c1cccc([C@@H]2C[C@H]3[C@H](CON3C)CN2C(=O)CCc2ccccc2)c1	DNMT1 block 78 | DNMT1 inh conf inactive | Beacon interf inactive
CCCCc1nnc(NC(=O)CCS(=O)(=O)c2ccc(C)cc2)s1	none
Nc1ccc(C(=O)N/N=C/c2cn(Cc3ccccc3)c3ccccc23)cc1	none
Cn1ncc(N=Cc2c(O)ccc3ccccc23)c1C(=O)Nc1cccc(Cl)c1	DNMT1 block 51 | DNMT1 inh conf inactive | Beacon interf inactive
